Assay results from ChEMBL document CHEMBL1137220, “2-(2-(dimethylaminomethyl)phenoxy)-5-iodophenylamine: an improved serotonin transporter imaging agent” (J Med Chem, 2004).

How the values were obtained:
[1] = Distribution ratio in cortex and cerebellum was determined after 240 min of intravenous administration of the compound; [125I]- is used as radioactive isotope; format: ADME, tissue-based; settings: rat, 4 h
Method in brief: (§1)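 After femoral-vein injection of 10 μCi [¹²⁵I] tracer in 0.2 mL saline under ether anaesthesia (three rats per group), brain regions were dissected, weighed and counted: cortex (frontal plus occipital), hippocampus, hypothalamus and cerebellum. %dose/g was calculated against a diluted injected-dose standard. Ratio = (region − cerebellum)/cerebellum on a %dose/g basis, with cerebellum as the background region.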

[2] = Biodistribution in rat heart was determined after 2 min of intravenous administration of the compound; [125I]- is used as radioactive isotope; format: ADME, organism-based; settings: in vivo
Method in brief: (§2)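 Rats under ether anesthesia, three per group, received 10 μCi tracer in 0.2 mL saline into the femoral vein. They were killed by cardiac excision under ether at each time point. Organs were removed, weighed and counted. Percent dose per organ was calculated against a 1%-of-injected-dose standard counted at the same time.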

[3] = Distribution ratio in hippocampus and cerebellum was determined after 120 min of intravenous administration of the compound; [125I]- is used as radioactive isotope; format: ADME, tissue-based; settings: rat, 2 h; method in brief: as §1
[4] = Biodistribution in rat liver was determined after 2 min of intravenous administration of the compound; [125I]- is used as radioactive isotope; format: ADME, organism-based; settings: in vivo; method in brief: as §2
[5] = Regional brain distribution in rat cortex was determined after 60 min of intravenous administration of the compound; [125I]- is used as radioactive isotope; format: ADME; settings: in vivo, 1 h
Method in brief: (§3)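 Rats, three per group, injected with 10 μCi tracer in 0.2 mL saline via the femoral vein under ether anesthesia and killed by cardiac excision at the stated time. Cortex (frontal plus occipital), striatum, hippocampus, cerebellum and hypothalamus were dissected, weighed and gamma-counted. Values are % dose/g, calculated by comparison with counts of a 100-fold diluted aliquot of the injected dose.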

[6] = Distribution ratio in striatum and cerebellum was determined after 11 hrs of intravenous administration of the compound; [125I]- is used as radioactive isotope; format: ADME, tissue-based; settings: rat
Method in brief: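 Rats, three per group, given 10 μCi tracer in 0.2 mL saline into the femoral vein under ether anesthesia, then killed by cardiac excision at the stated time. Brain regions were dissected, weighed and counted. Percent dose/g was calculated against a 1% diluted aliquot of the injected dose. The ratio is (region − cerebellum)/cerebellum on a % dose/g basis, with cerebellum as background.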

[7] = Biodistribution in rat lung was determined after 2 min of intravenous administration of the compound; [125I]- is used as radioactive isotope; format: ADME, organism-based; settings: in vivo; method in brief: as §2
[8] = Biodistribution in rat liver was determined after 120 min of intravenous administration of the compound; [125I]- is used as radioactive isotope; format: ADME, organism-based; settings: in vivo, 2 h; method in brief: as §2
[9] = Biodistribution in rat brain was determined after 6 hours of intravenous administration of the compound; [125I]- is used as radioactive isotope; format: ADME, organism-based; settings: in vivo; method in brief: as §2
[10] = Biodistribution in rat kidney was determined after 120 min of intravenous administration of the compound; [125I]- is used as radioactive isotope; format: ADME, organism-based; settings: in vivo, 2 h; method in brief: as §2
[11] = Regional brain distribution in rat cortex was determined after 30 min of intravenous administration of the compound; [125I]- is used as radioactive isotope; format: ADME; settings: in vivo, 0.5 h; method in brief: as §3
[12] = Regional brain distribution in rat cortex was determined after 120 min of intravenous administration of the compound; [125I]- is used as radioactive isotope; format: ADME; settings: in vivo, 2 h; method in brief: as §3
[13] = Biodistribution in rat lung was determined after 30 min of intravenous administration of the compound; [125I]- is used as radioactive isotope; format: ADME, organism-based; settings: in vivo, 0.5 h; method in brief: as §2
[14] = Biodistribution in rat skin was determined after 6 hours of intravenous administration of the compound; [125I]- is used as radioactive isotope; format: ADME, organism-based, Zone of skin; settings: in vivo
Method in brief: (§4)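 Rats, three per group, under ether anaesthesia, received 10 μCi of [¹²⁵I]-labelled tracer in 0.2 mL saline into the femoral vein. They were killed by cardiac excision under ether at each time point. Organs were removed, weighed and counted. Percent dose per organ was calculated against counts of a 1% aliquot of the injected dose (100-fold diluted) counted at the same time.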

[15] = Regional brain distribution in rat hippocampus was determined after 120 min of intravenous administration of the compound; [125I]- is used as radioactive isotope; format: ADME, tissue-based; settings: in vivo, 2 h; method in brief: as §3
[16] = Regional brain distribution in rat cerebellum was determined after 24 hours of intravenous administration of the compound; [125I]- is used as radioactive isotope; format: ADME, tissue-based; settings: in vivo; method in brief: as §3
[17] = Biodistribution in rat muscle was determined after 6 hours of intravenous administration of the compound; [125I]- is used as radioactive isotope; format: ADME, organism-based, Muscle tissue; settings: in vivo; method in brief: as §4
[18] = Regional brain distribution in rat striatum was determined after 6 hours of intravenous administration of the compound; [125I]- is used as radioactive isotope; format: ADME, tissue-based; settings: in vivo; method in brief: as §3
[19] = Biodistribution in rat spleen was determined after 30 min of intravenous administration of the compound; [125I]- is used as radioactive isotope; format: ADME, organism-based; settings: in vivo, 0.5 h; method in brief: as §4
[20] = Biodistribution in rat liver was determined after 24 hours of intravenous administration of the compound; [125I]- is used as radioactive isotope; format: ADME, organism-based; settings: in vivo; method in brief: as §2
[21] = Biodistribution in rat brain was determined after 30 min of intravenous administration of the compound; [125I]- is used as radioactive isotope; format: ADME, organism-based; settings: in vivo, 0.5 h; method in brief: as §2
[22] = Biodistribution in rat heart was determined after 30 min of intravenous administration of the compound; [125I]- is used as radioactive isotope; format: ADME, organism-based; settings: in vivo, 0.5 h; method in brief: as §2
[23] = Biodistribution in rat muscle was determined after 24 hours of intravenous administration of the compound; [125I]- is used as radioactive isotope; format: ADME, organism-based, Muscle tissue; settings: in vivo; method in brief: as §4
[24] = Biodistribution in rat kidney was determined after 6 hours of intravenous administration of the compound; [125I]- is used as radioactive isotope; format: ADME, organism-based; settings: in vivo; method in brief: as §2
[25] = Biodistribution in rat skin was determined after 240 min of intravenous administration of the compound; [125I]- is used as radioactive isotope; format: ADME, organism-based, Zone of skin; settings: in vivo, 4 h; method in brief: as §4
[26] = Regional brain distribution in rat hippocampus was determined after 24 hours of intravenous administration of the compound; [125I]- is used as radioactive isotope; format: ADME, tissue-based; settings: in vivo; method in brief: as §3
[27] = Biodistribution in rat thyroid was determined after 30 min of intravenous administration of the compound; [125I]- is used as radioactive isotope; format: ADME, organism-based, Thyroid gland; settings: in vivo, 0.5 h; method in brief: as §4
[28] = Biodistribution in rat thyroid was determined after 240 min of intravenous administration of the compound; [125I]- is used as radioactive isotope; format: ADME, organism-based, Thyroid gland; settings: in vivo, 4 h; method in brief: as §4
[29] = Regional brain distribution in rat cortex was determined after 11 hours of intravenous administration of the compound; [125I]- is used as radioactive isotope; format: ADME; settings: in vivo; method in brief: as §3
[30] = Distribution ratio in cortex and cerebellum was determined after 30 min of intravenous administration of the compound; [125I]- is used as radioactive isotope; format: ADME, tissue-based; settings: rat, 0.5 h; method in brief: as §1
[31] = Regional brain distribution in rat striatum was determined after 30 min of intravenous administration of the compound; [125I]- is used as radioactive isotope; format: ADME, tissue-based; settings: in vivo, 0.5 h; method in brief: as §3
[32] = Biodistribution in rat thyroid was determined after 11 hours of intravenous administration of the compound; [125I]- is used as radioactive isotope; format: ADME, organism-based, Thyroid gland; settings: in vivo; method in brief: as §4
[33] = Biodistribution in rat heart was determined after 6 hours of intravenous administration of the compound; [125I]- is used as radioactive isotope; format: ADME, organism-based; settings: in vivo; method in brief: as §2
[34] = Regional brain distribution in rat cerebellum was determined after 6 hours of intravenous administration of the compound; [125I]- is used as radioactive isotope; format: ADME, tissue-based; settings: in vivo; method in brief: as §3

For `CN(C)Cc1ccccc1Oc1ccc(I)cc1N`, which Dose/g [1] is on record?
Its Dose/g is 1.12%.

And the Dose [2]?
Its Dose is 1.51%.

And the Dose/g [3]?
Its Dose/g is 2.19%.

And the Dose [4]?
Its Dose is 5.71%.

What about the Dose/g [5] of the same compound?
The Dose/g was 0.95%.

What about the Dose/g [6] of the same compound?
The Dose/g was 0.14%.

And the Dose [7]?
The Dose was 17.2%.

And the Dose [8]?
Its Dose is 4.9%.

And the Dose [9]?
Its Dose is 0.11%.

What about the Dose [10] of the same compound?
Its Dose is 1.24%.

And the Dose/g [11]?
Its Dose/g is 1.25%.

And the Dose/g [12]?
The Dose/g was 0.51%.

And the Dose [13]?
Its Dose is 3.56%.

And the Dose [14]?
The Dose was 15.5%.

What about the Dose/g [15] of the same compound?
Its Dose/g is 0.65%.

And the Dose/g [16]?
The Dose/g was 0.0049%.

And the Dose [17]?
Its Dose is 5.01%.

What about the Dose/g [18] of the same compound?
The Dose/g was 0.068%.

And the Dose [19]?
The Dose was 0.84%.

What about the Dose [20] of the same compound?
The Dose was 1.83%.

And the Dose [21]?
Its Dose is 2.12%.

What about the Dose [22] of the same compound?
Its Dose is 0.32%.

What about the Dose [23] of the same compound?
The Dose was 1.13%.

What about the Dose [24] of the same compound?
Its Dose is 0.55%.

What about the Dose [25] of the same compound?
Its Dose is 12.6%.

What about the Dose/g [26] of the same compound?
The Dose/g was 0.004%.

What about the Dose [27] of the same compound?
Its Dose is 0.15%.

What about the Dose [28] of the same compound?
Its Dose is 2.34%.

And the Dose/g [29]?
The Dose/g was 0.01%.

And the Dose/g [30]?
The Dose/g was 0.96%.

And the Dose/g [31]?
The Dose/g was 1.16%.

What about the Dose [32] of the same compound?
The Dose was 5.15%.

What about the Dose [33] of the same compound?
The Dose was 0.08%.

What about the Dose/g [34] of the same compound?
The Dose/g was 0.027%.
